Test results reported in ChEMBL document CHEMBL1255398, “In vitro activities of eight antifungal drugs against 55 clinical isolates of Fonsecaea spp” (2010).
Values after ≈ are worked out from the molar mass of the structure shown. Starred links: 1 amine or outer side, 2 acyl side, 3 side chain; linkers in the order of their positions; H or OH if unused. Positions of bridges follow the written chain, without caps; N, C: chain ends. Non-standard residues stand in square brackets, D forms with d. Residues, ends and D or L forms follow the SMILES beside them. *: point of attachment. pTerphenylCO(4''-OnC5H11) = CCCCCOc1ccc(-c2ccc(-c3ccc(C(=O)*)cc3)cc2)cc1; Orn(4R-OH,5R-OH) = O=C([C@H](C[C@@H](O)[C@@H](O)N[*:3])N[*:1])[*:2]; hTyr(3S-OH,4S-OH) = N[C@H](C(=O)O)[C@H](O)[C@@H](O)c1ccc(O)cc1; Pro(3S-OH,4S-Me) = C[C@H]1CN[C@H](C(=O)O)[C@H]1O; Hyp = O=C(O)[C@@H]1C[C@@H](O)CN1

Legend:
Format in all cases: functional
[1] = system: Fonsecaea; assay: Antimicrobial activity against Fonsecaea nubica isolates after 72 hrs by CLSI M38-A2 protocol method
Method in brief: (§1)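 Broth microdilution per CLSI M38-A2. Isolates grown on potato dextrose agar at 35°C for up to 7 days. Inocula were scraped into saline with 0.05% Tween 40, settled 3 to 5 min, and adjusted at 530 nm to 68 to 71% transmission (1.5 × 104 to 4 × 10^4 CFU/ml). Incubated 72 h at 35°C and read visually against drug-free control: MIC at 100% or ≥50% inhibition depending on drug, MEC microscopically by compact hyphae.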

[2] = system: Fonsecaea monophora; assay: Antimicrobial activity against Fonsecaea monophora isolates after 72 hrs by CLSI M38-A2 protocol method; method in brief: as §1
[3] = system: Fonsecaea pedrosoi; assay: Antimicrobial activity against Fonsecaea pedrosoi isolates after 72 hrs by CLSI M38-A2 protocol method; method in brief: as §1
[4] = system: Fonsecaea; assay: Antimicrobial activity against Fonsecaea isolates after 72 hrs by CLSI M38-A2 protocol method; method in brief: as §1

| SMILES | MIC50 [1] [µg/mL] | MIC90 [1] [µg/mL] | MIC50 [2] [µg/mL] | MIC90 [2] [µg/mL] | MIC50 [3] [µg/mL] | MIC90 [3] [µg/mL] | MIC50 [4] [µg/mL] | MIC90 [4] [µg/mL] | MIC [1] [µg/mL] |
| --- | --- | --- | --- | --- | --- | --- | --- | --- | --- |
| CCC(C)n1ncn(-c2ccc(N3CCN(c4ccc(OCC5COC(Cn6cncn6)(c6ccc(Cl)cc6Cl)O5)cc4)CC3)cc2)c1=O (configuration not stated) [ITRACONAZOLE] | 0.125 (≈ 0.177 µM) | 0.25 (≈ 0.354 µM) | 0.063 (≈ 0.0893 µM) | 0.125 (≈ 0.177 µM) | 0.063 (≈ 0.0893 µM) | 0.125 (≈ 0.177 µM) | 0.063 (≈ 0.0893 µM) | 0.125 (≈ 0.177 µM) |  |
| C[C@@H]1[C@H](O)[C@@H](C)/C=C/C=C/C=C/C=C/C=C/C=C/C=C/[C@H](O[C@@H]2O[C@H](C)[C@@H](O)[C@H](N)[C@@H]2O)C[C@@H]2O[C@](O)(C[C@@H](O)C[C@@H](O)[C@H](O)CC[C@@H](O)C[C@@H](O)CC(=O)O[C@H]1C)C[C@H](O)[C@H]2C(=O)O [AMPHOTERICIN B] | 1 (≈ 1.08 µM) | 2 (≈ 2.16 µM) | 1 (≈ 1.08 µM) | 2 (≈ 2.16 µM) | 1 (≈ 1.08 µM) | 2 (≈ 2.16 µM) | 1 (≈ 1.08 µM) | 2 (≈ 2.16 µM) |  |
| OC(Cn1cncn1)(Cn1cncn1)c1ccc(F)cc1F [FLUCONAZOLE] | 16 (≈ 52.2 µM) | 32 (≈ 104 µM) | 16 (≈ 52.2 µM) | 32 (≈ 104 µM) | 32 (≈ 104 µM) | 32 (≈ 104 µM) | 16 (≈ 52.2 µM) | 32 (≈ 104 µM) | 16 (≈ 52.2 µM) |
| C[C@@H](c1nc(-c2ccc(C#N)cc2)cs1)[C@](O)(Cn1cncn1)c1cc(F)ccc1F [ISAVUCONAZOLE] | 0.125 (≈ 0.286 µM) | 0.5 (≈ 1.14 µM) | 0.125 (≈ 0.286 µM) | 0.25 (≈ 0.571 µM) | 0.25 (≈ 0.571 µM) | 0.25 (≈ 0.571 µM) | 0.25 (≈ 0.571 µM) | 0.25 (≈ 0.571 µM) |  |
| CCCCCOc1ccc(-c2ccc(-c3ccc(C(=O)N[C@H]4C[C@@H](O)[C@@H](O)NC(=O)[C@@H]5[C@@H](O)[C@@H](C)CN5C(=O)[C@H]([C@@H](C)O)NC(=O)[C@H]([C@H](O)[C@@H](O)c5ccc(O)cc5)NC(=O)[C@@H]5C[C@@H](O)CN5C(=O)[C@H]([C@@H](C)O)NC4=O)cc3)cc2)cc1 [ANIDULAFUNGIN] ({pTerphenylCO(4''-OnC5H11)}-[Orn(4R-OH,5R-OH)]T[Hyp][hTyr(3S-OH,4S-OH)]T[Pro(3S-OH,4S-Me)]; lactam 1-C) | 2 (≈ 1.75 µM) | 8 (≈ 7.02 µM) | 4 (≈ 3.51 µM) | 8 (≈ 7.02 µM) | 8 (≈ 7.02 µM) | 8 (≈ 7.02 µM) |  |  | 2 (≈ 1.75 µM) |
| CC[C@H](C)C[C@H](C)CCCCCCCCC(=O)N[C@H]1C[C@@H](O)[C@@H](NCCN)NC(=O)[C@@H]2[C@@H](O)CCN2C(=O)[C@H]([C@H](O)CCN)NC(=O)[C@H]([C@H](O)[C@@H](O)c2ccc(O)cc2)NC(=O)[C@@H]2C[C@@H](O)CN2C(=O)[C@H]([C@@H](C)O)NC1=O [CASPOFUNGIN] | 2 (≈ 1.83 µM) | 4 (≈ 3.66 µM) | 2 (≈ 1.83 µM) | 2 (≈ 1.83 µM) | 4 (≈ 3.66 µM) | 4 (≈ 3.66 µM) | 2 (≈ 1.83 µM) | 2 (≈ 1.83 µM) | 2 (≈ 1.83 µM) |
| CC[C@@H]([C@H](C)O)n1ncn(-c2ccc(N3CCN(c4ccc(OC[C@@H]5CO[C@@](Cn6cncn6)(c6ccc(F)cc6F)C5)cc4)CC3)cc2)c1=O [POSACONAZOLE] | 0.031 (≈ 0.0442 µM) | 0.063 (≈ 0.0899 µM) | 0.031 (≈ 0.0442 µM) | 0.063 (≈ 0.0899 µM) | 0.063 (≈ 0.0899 µM) | 0.063 (≈ 0.0899 µM) | 0.031 (≈ 0.0442 µM) | 0.063 (≈ 0.0899 µM) | 0.031 (≈ 0.0442 µM) |
| C[C@@H](c1ncncc1F)[C@](O)(Cn1cncn1)c1ccc(F)cc1F [VORICONAZOLE] | 0.25 (≈ 0.716 µM) | 0.5 (≈ 1.43 µM) | 0.063 (≈ 0.18 µM) | 0.125 (≈ 0.358 µM) | 0.5 (≈ 1.43 µM) | 0.5 (≈ 1.43 µM) | 0.25 (≈ 0.716 µM) | 0.5 (≈ 1.43 µM) | 0.25 (≈ 0.716 µM) |
